Consider one molecule from ChEMBL document CHEMBL1926538, “3,5-Disubstituted-thiazolidine-2,4-dione analogs as anticancer agents: design, synthesis and biological characterization” (Eur J Med Chem, 2012).

As usually defined, the inhibition is how much of the control response was suppressed.

Assay [1] has as its system U-937. The assay is described as follows: Induction of apoptosis in human U937 cells assessed as viable cells at 10 uM after 18 hrs by annexinV-propidium iodide staining-based flow cytometric analysis (reference value: 87.2%). The assay is classed as functional. As to conditions: U-937, 18 h, read-out: Activity. Background: In flow cytometry, cells or beads pass a laser one at a time.

For assay [2], the system named is U-937. Nature of the assay: Induction of apoptosis in human U937 cells assessed as necrotic cells at 3 uM after 6 hrs by annexinV-propidium iodide staining-based flow cytometric analysis (reference value: 1.2%). It is filed as functional.
In assay [3] the target is MAP kinase-activated protein kinase 2 (Homo sapiens) (UniProt P49137). The assay is described as follows: Inhibition of MAPKAPK2 at 10 uM.
In assay [4] the target is Tyrosine-protein kinase Lck (Homo sapiens) (UniProt P06239). Nature of the assay: Inhibition of LCK at 10 uM.
For a further assay, the system named is DU-145. The assay is described as follows: Inhibition of PI3K-mediated Akt phosphorylation in human DU145 cells at 10 to 20 uM after 24 hrs by Western blot analysis. It is filed as cell-based. The essentials: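 DU145 cells were grown in RPMI 1640 with 10% FBS and treated for 24 h at the indicated concentrations. Lysates were immunoblotted with phospho-Akt (Ser473) primary antibody (1:1000) and HRP secondary (1:2000), then detected by chemiluminescence. α-Tubulin reprobing checked loading.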

Calls of active or inactive are those of the source. The rule behind the calls is not given here.

Chain of MAP kinase-activated protein kinase 2 (Homo sapiens) (P49137 whole entry, looked up): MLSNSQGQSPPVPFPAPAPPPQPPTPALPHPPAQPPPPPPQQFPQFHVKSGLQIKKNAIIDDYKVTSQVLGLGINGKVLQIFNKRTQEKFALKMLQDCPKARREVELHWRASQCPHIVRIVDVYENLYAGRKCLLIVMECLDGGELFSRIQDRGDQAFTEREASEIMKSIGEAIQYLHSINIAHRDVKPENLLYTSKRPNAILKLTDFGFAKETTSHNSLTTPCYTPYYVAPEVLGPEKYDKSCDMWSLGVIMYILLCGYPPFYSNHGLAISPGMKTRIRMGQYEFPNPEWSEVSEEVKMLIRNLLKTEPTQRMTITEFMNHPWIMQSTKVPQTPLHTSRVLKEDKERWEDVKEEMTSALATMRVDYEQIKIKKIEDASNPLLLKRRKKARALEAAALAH
Chain of Tyrosine-protein kinase Lck (Homo sapiens) (P06239 2-509 limits assumed): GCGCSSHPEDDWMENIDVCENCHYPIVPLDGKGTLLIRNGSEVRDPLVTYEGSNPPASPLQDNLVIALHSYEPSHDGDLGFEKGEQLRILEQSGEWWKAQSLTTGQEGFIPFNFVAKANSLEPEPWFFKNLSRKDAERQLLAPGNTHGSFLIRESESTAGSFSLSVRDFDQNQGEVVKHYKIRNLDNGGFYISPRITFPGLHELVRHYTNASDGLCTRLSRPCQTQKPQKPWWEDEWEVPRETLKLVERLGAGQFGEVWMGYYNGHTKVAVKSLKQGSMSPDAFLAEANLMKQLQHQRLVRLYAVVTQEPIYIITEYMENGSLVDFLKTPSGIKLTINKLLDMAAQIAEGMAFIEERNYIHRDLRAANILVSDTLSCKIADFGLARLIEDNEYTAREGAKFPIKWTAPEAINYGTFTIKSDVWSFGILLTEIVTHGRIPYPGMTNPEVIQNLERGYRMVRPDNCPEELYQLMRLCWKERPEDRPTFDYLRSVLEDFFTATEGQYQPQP

Turning to `NCCN1C(=O)S/C(=C\CCC2CCCCC2)C1=O`, the viability at 10 µM with U-937 [1] is 42.9%. For the same molecule, the Activity with U-937 [2] was 2.1%. The inhibition in assay [3] amounted to 3%; in assay [4], 4%. Besides, in the assay with DU-145, the inhibition entry is “Active”.
